In brackets after ≈: the same amount, converted by molar mass.
Legend:
Assay type in all cases: functional
Pseudomonas aeruginosa [1] = experiment: In Vitro antibacterial activity against (Pa) Pseudomonas aeruginosa ATCC 27853
In short: (§1)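 Panel of standard ATCC strains plus modified strains: methicillin-resistant, hyperpermeable, β-lactamase-producing (TEM1, TEM2, SHV) and β-lactamase-lacking. MIC determined in Mueller Hinton 2 medium, inoculum 10⁴ cells/mL, incubated 24 h at 37 °C.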

Escherichia coli [2] = experiment: In Vitro antibacterial activity against (Ec TEM2) Escherichia coli […] strain; in short: as §1
Escherichia coli [3] = experiment: In Vitro antibacterial activity against (Ec DC2) hyperpermeable Escherichia coli strain; in short: as §1
Staphylococcus aureus [4] = experiment: In vitro antibacterial activity against Sa MR(II) homogeneous methicillin resistant Staphylococcus aureus
In short: (§2)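 MIC was determined in Mueller Hinton 2 medium with an inoculum of 10⁴ cells/mL and incubation for 24 h at 37 °C. Strains: Sa(I) is S. aureus ATCC 29213; Sa MR(I) is a heterogeneous methicillin-resistant S. aureus; Sa MR(II) is a homogeneous methicillin-resistant S. aureus.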

Enterococcus faecalis = experiment: In Vitro antibacterial activity against (Ef) Enterococcus faecalis ATCC 29212; in short: as §1
Escherichia coli [5] = experiment: In Vitro antibacterial activity against (Ec L) Escherichia coli […] strain; in short: as §1
Escherichia coli [6] = experiment: In Vitro antibacterial activity against (Ec TEM1) Escherichia coli […] strain; in short: as §1
Escherichia coli [7] = experiment: In Vitro antibacterial activity against (Ec SHV) Escherichia coli […] strain; in short: as §1
Staphylococcus aureus [8] = experiment: In vitro antibacterial activity against Sa MR(I) heterogeneous methicillin resistant Staphylococcus aureus; in short: as §2
Pseudomonas aeruginosa [9] = experiment: In Vitro antibacterial activity against (Pa) hyperpermeable Pseudomonas aeruginosa […] strain; in short: as §1
Escherichia coli [10] = experiment: In Vitro antibacterial activity against (Ec) Escherichia coli ATCC 25922; in short: as §1
Staphylococcus aureus [11] = experiment: In vitro antibacterial activity against Sa(II) Staphylococcus aureus ATCC 25923; in short: as §1
Staphylococcus aureus [12] = experiment: In vitro antibacterial activity against Sa(I) Staphylococcus aureus ATCC 29213; in short: as §2
Pseudomonas aeruginosa [13] = experiment: In Vitro antibacterial activity against (Pa G242) hyperpermeable Pseudomonas aeruginosa strain; in short: as §1

SMILES | MIC (Pseudomonas aeruginosa [1]) [µg/mL] | MIC (Escherichia coli [2]) [µg/mL] | MIC (Escherichia coli [3]) [µg/mL] | MIC (Staphylococcus aureus [4]) [µg/mL] | MIC (Enterococcus faecalis) [µg/mL] | MIC (Escherichia coli [5]) [µg/mL] | MIC (Escherichia coli [6]) [µg/mL] | MIC (Escherichia coli [7]) [µg/mL] | MIC (Staphylococcus aureus [8]) [µg/mL] | MIC (Pseudomonas aeruginosa [9]) [µg/mL] | MIC (Escherichia coli [10]) [µg/mL] | MIC (Staphylococcus aureus [11]) [µg/mL] | MIC (Staphylococcus aureus [12]) [µg/mL] | MIC (Pseudomonas aeruginosa [13]) [µg/mL]
C[C@@H](O)[C@H]1C(=O)N2C(C(=O)O)=C(CN3CCCCC3C(N)=O)S[C@H]12 (stereo partly specified) | > 64 | 2 (≈ 5.63 µM) | 1 (≈ 2.81 µM) | 2 (≈ 5.63 µM) | 16 (≈ 45 µM) | 1 (≈ 2.81 µM) | 1 (≈ 2.81 µM) | 2 (≈ 5.63 µM) | 0.12 (≈ 0.338 µM) | 4 (≈ 11.3 µM) | 1 (≈ 2.81 µM) | 0.06 (≈ 0.169 µM) | 0.12 (≈ 0.338 µM) | 1 (≈ 2.81 µM)
C[C@@H](O)[C@H]1C(=O)N2C(C(=O)O)=C(CN(C)C(CO)C(N)=O)S[C@H]12 (stereo partly specified) | > 64 | 1 (≈ 2.9 µM) | 1 (≈ 2.9 µM) | 8 (≈ 23.2 µM) | 4 (≈ 11.6 µM) | 0.5 (≈ 1.45 µM) | 1 (≈ 2.9 µM) | 2 (≈ 5.79 µM) | 0.25 (≈ 0.724 µM) | 8 (≈ 23.2 µM) | 0.12 (≈ 0.347 µM) | 0.06 (≈ 0.174 µM) | 0.12 (≈ 0.347 µM) | 1 (≈ 2.9 µM)
C[C@@H](O)[C@H]1C(=O)N2C(C(=O)O)=C(CN3CC3C(N)=O)S[C@H]12 (stereo partly specified) | > 64 | 2 (≈ 6.38 µM) | 4 (≈ 12.8 µM) | 8 (≈ 25.5 µM) | 16 (≈ 51.1 µM) | 4 (≈ 12.8 µM) | 2 (≈ 6.38 µM) | 4 (≈ 12.8 µM) | 0.25 (≈ 0.798 µM) | 1 (≈ 3.19 µM) | 2 (≈ 6.38 µM) | 0.25 (≈ 0.798 µM) | 0.5 (≈ 1.6 µM) | 2 (≈ 6.38 µM)
C[C@@H](O)[C@H]1C(=O)N2C(C(=O)O)=C(CN3C[C@@H](O)C[C@H]3C(N)=O)S[C@H]12 | > 64 | 2 (≈ 5.6 µM) | 2 (≈ 5.6 µM) | 8 (≈ 22.4 µM) | 16 (≈ 44.8 µM) | 2 (≈ 5.6 µM) | 1 (≈ 2.8 µM) | 2 (≈ 5.6 µM) | 0.25 (≈ 0.7 µM) | 0.5 (≈ 1.4 µM) | 0.5 (≈ 1.4 µM) | 0.12 (≈ 0.336 µM) | 0.25 (≈ 0.7 µM) | 2 (≈ 5.6 µM)
C[C@@H](O)[C@H]1C(=O)N2C(C(=O)O)=C(CN3C[C@@H](O)C[C@@H]3C(N)=O)S[C@H]12 | > 64 | 1 (≈ 2.8 µM) | 1 (≈ 2.8 µM) | 16 (≈ 44.8 µM) | 32 (≈ 89.5 µM) | 1 (≈ 2.8 µM) | 1 (≈ 2.8 µM) | 1 (≈ 2.8 µM) | 0.25 (≈ 0.7 µM) | 0.5 (≈ 1.4 µM) | 1 (≈ 2.8 µM) | 0.06 (≈ 0.168 µM) | 0.12 (≈ 0.336 µM) | 1 (≈ 2.8 µM)
C[C@@H](O)[C@H]1C(=O)N2C(C(=O)O)=C(CN(C)CCC(N)=O)S[C@H]12 | > 64 | 1 (≈ 3.04 µM) | 2 (≈ 6.07 µM) | 2 (≈ 6.07 µM) | 16 (≈ 48.6 µM) | 1 (≈ 3.04 µM) | 1 (≈ 3.04 µM) | 1 (≈ 3.04 µM) | 0.12 (≈ 0.364 µM) | 2 (≈ 6.07 µM) | 0.5 (≈ 1.52 µM) | 0.06 (≈ 0.182 µM) | 0.12 (≈ 0.364 µM) | 1 (≈ 3.04 µM)
C[C@@H](O)[C@H]1C(=O)N2C(C(=O)O)=C(CN(C)C(Cc3ccccc3)C(N)=O)S[C@H]12 (stereo partly specified) | > 64 | > 64 | 1 (≈ 2.47 µM) | 2 (≈ 4.93 µM) | 4 (≈ 9.86 µM) | > 64 | 32 (≈ 78.9 µM) |  | 0.12 (≈ 0.296 µM) | > 64 | 16 (≈ 39.5 µM) | 0.015 (≈ 0.037 µM) | 0.12 (≈ 0.296 µM) | 
C[C@@H](O)[C@H]1C(=O)N2C(C(=O)O)=C(CN(C)CC(=O)N3CCN(C)CC3)S[C@H]12 | > 64 | 1 (≈ 2.51 µM) | 1 (≈ 2.51 µM) | 4 (≈ 10 µM) | 16 (≈ 40.2 µM) | 1 (≈ 2.51 µM) | 1 (≈ 2.51 µM) | 1 (≈ 2.51 µM) | 0.5 (≈ 1.25 µM) | 4 (≈ 10 µM) | 0.5 (≈ 1.25 µM) | 0.25 (≈ 0.627 µM) | 0.25 (≈ 0.627 µM) | 1 (≈ 2.51 µM)
C[C@@H](O)[C@H]1C(=O)N2C(C(=O)O)=C(CN(C)CC(=O)N(C)C)S[C@H]12 | > 64 | 1 (≈ 2.91 µM) | 1 (≈ 2.91 µM) | 4 (≈ 11.6 µM) |  | 0.5 (≈ 1.46 µM) | 1 (≈ 2.91 µM) | 1 (≈ 2.91 µM) |  | 4 (≈ 11.6 µM) | 0.5 (≈ 1.46 µM) | 0.12 (≈ 0.349 µM) | 0.25 (≈ 0.728 µM) | 0.5 (≈ 1.46 µM)
C[C@@H](O)[C@H]1C(=O)N2C(C(=O)O)=C(CN3CCC(C(N)=O)CC3)S[C@H]12 | > 64 | 2 (≈ 5.63 µM) | 2 (≈ 5.63 µM) | 2 (≈ 5.63 µM) | 16 (≈ 45 µM) | 2 (≈ 5.63 µM) | 2 (≈ 5.63 µM) | 2 (≈ 5.63 µM) | 0.12 (≈ 0.338 µM) | 1 (≈ 2.81 µM) | 2 (≈ 5.63 µM) | 0.015 (≈ 0.0422 µM) | 0.06 (≈ 0.169 µM) | 2 (≈ 5.63 µM)

Reference: ChEMBL document CHEMBL1128718, “2-Substituted penems with amino acid-related side chains: synthesis and antibacterial activity of a new series of beta-lactam antibiotics” (1995)
